Type in all cases: functional, cell-based
The subject of test [1] is HT-29. Briefly: Cytotoxicity against human HT-29 cells by SRB staining-based fluorescence cytometry. The method, boiled down:
(§1)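 Cytotoxicity assay run with camptothecin as the reference anticancer standard.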
On the technique in general: The SRB assay estimates cell density from bound dye.

In test [2] the test system is KB. Kind of test: Cytotoxicity against human KB cells by SRB staining-based fluorescence cytometry. The method, boiled down: as §1
Test [3] concerns MCF7. Briefly: Cytotoxicity against human MCF7 cells by SRB staining-based fluorescence cytometry. The method, boiled down: as §1
In test [4] the test system is HeLa. Kind of test: Cytotoxicity against human HeLa cells by SRB staining-based fluorescence cytometry. The gist of the method: as §1
Setting [5] is: Homo sapiens, HT-29, read-out: IC50.
[6] abbreviates: Homo sapiens, KB, read-out: IC50.
[7] abbreviates: Homo sapiens, MCF7, read-out: IC50.
Setting [8] is: Homo sapiens, HeLa, read-out: IC50.

Here are results for eleven molecules from ChEMBL document CHEMBL1154212, “Candenatenins A-F, phenolic compounds from the heartwood of Dalbergia candenatensis” (J Nat Prod, 2009).

The structures appear in SMILES notation.

As usually defined, the IC50 is the midpoint of a concentration-inhibition curve. `COc1ccccc1/C=C/C[C@@]1(O)C=CC(=O)CC1`: the IC50 turned out to be 17.8 µM in test [1] (setting [5]), 70.9 µM in test [2] (setting [6]), 48.8 µM in test [3] (setting [7]) and 54.2 µM in test [4] (setting [8]).
On the same counts, the results for `COc1cc(O)c2c(c1)O[C@H](c1ccccc1)[C@@H](O)C2=O` are 46.5 µM, 73.8 µM, 49.3 µM and 79 µM.
For `O=C1C=C[C@](O)(C/C=C/c2ccccc2)CC1` [(1'R)-CANDENATENIN B], in that order: 19.7 µM, 83.7 µM, 54.4 µM and 55.7 µM.
Turning to `COc1ccc2c(c1O)OC[C@@H]1c3cc4c(cc3O[C@H]21)OCO4`, the IC50 entry in test [1] (ht-29), in test [2] (kb), in test [3] (mcf7) and in test [4] (hela) was “Not Active” throughout.
Consider `COc1c(O)ccc([C@@H]2C=Cc3cc(O)ccc3O2)c1OC`, for which the IC50 result in test [1] (ht-29), in test [2] (kb), in test [3] (mcf7) and in test [4] (hela) was “Not Active” throughout.
For `COc1ccc([C@@H]2COc3c(ccc(O)c3C/C=C(\C)CCC=C(C)C)C2)cc1`, the IC50 entry in test [1] (ht-29), in test [2] (kb), in test [3] (mcf7) and in test [4] (hela) was “Not Active” in each case.
With `CC[C@@]1(O)C(=O)OCc2c1cc1n(c2=O)Cc2cc3ccccc3nc2-1` [CAMPTOTHECIN], the IC50 in test [1] (setting [5]), in test [2] (setting [6]), in test [3] (setting [7]) and in test [4] (setting [8]) was 1.22 µM each time.
As for `COc1ccc(/C=C/Cc2ccc(O)c(OC)c2OC)cc1O` [CANDENATENIN A], the IC50 came out at 41.1 µM in test [1] (setting [5]), 42.7 µM in test [2] (setting [6]), 74.3 µM in test [3] (setting [7]) and 79 µM in test [4] (setting [8]).
On to `COc1ccc2c(c1C/C=C(\C)CCC=C(C)C)OC[C@@H]1c3cc4c(cc3O[C@H]21)OCO4` [NUTIDUCOL], for which the half-maximal inhibitory concentration (IC50) result in test [1] (ht-29), in test [2] (kb), in test [3] (mcf7) and in test [4] (hela) was “Not Active” in each case.
`CO[C@H]1CC(=O)CC[C@@]1(O)C/C=C/c1ccccc1`: the IC50 in test [1] (setting [5]) is 48.1 µM; in test [2] (setting [6]) it was 85 µM; in test [3] (setting [7]), 44.1 µM; in test [4] (setting [8]) it was 53.1 µM.
For the molecule `CC(C)=CCC/C(C)=C/Cc1c(O)cc(O)c2c1O[C@H](c1ccc(O)cc1)CC2=O` [SOPHORAFLAVANONE A], the IC50 entry in test [1] (ht-29), in test [2] (kb), in test [3] (mcf7) and in test [4] (hela) was “Not Active” throughout.
